The results in this text go back to ChEMBL document CHEMBL1141250, “Isolation, structure, and coccidiostat activity of coccidiostatin A” (J Nat Prod, 2007).

The structures appear in SMILES notation. Calls of active or inactive are those of the source. No cut-off for these calls is given here.

Data set [1] has as its system Eimeria praecox. The data set is described as follows: Anticococcidal activity against Eimeria praecox infected chick assessed as reduction of oocyst at 150 ppm after 48 hrs relative to control. The class given is functional. The method, boiled down: (§1)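 In vivo test in the minibird assay for coccidiosis (MAC) using Eimeria-infected chickens. Compounds were tested as purified material. Activity in this assay guided fractionation of the fungal extract.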

Data set [2] deals with Eimeria maxima. The data set can be described thus: Anticococcidal activity against Eimeria maxima infected chick assessed as reduction of oocyst at 75 ppm after 48 hrs relative to control. The class given is functional, organism-based. The method, boiled down:
as §1

In data set [3] the test system is Eimeria praecox. The data set can be described thus: Anticococcidal activity against Eimeria praecox infected chick at 75 to 150 ppm. The class given is functional. In short, it runs like this: as §1
Data set [4] deals with Eimeria tenella. The data set is described as follows: Anticococcidal activity against Eimeria tenella infected chick at 75 to 150 ppm. The class given is functional, organism-based. The method, boiled down:
as §1

Data set [5] deals with Eimeria acervulina. The data set is described as follows: Anticococcidal activity against Eimeria acervulina infected chick assessed as reduction of oocyst at 150 ppm after 48 hrs relative to control. The class given is functional. Also on record: scale not given: the % may be the effect or the level left. The method, boiled down:
as §1

Data set [6] relates to Eimeria tenella. The data set can be described thus: Anticococcidal activity against Eimeria tenella infected chick assessed as reduction of oocyst at 150 ppm after 48 hrs relative to control. The class given is functional. Details: scale not given: the % may be the effect or the level left. The method, boiled down: as §1
Data set [7] has as its system Eimeria acervulina. The data set is described as follows: Anticococcidal activity against Eimeria acervulina infected chick at 75 to 150 ppm. The class given is functional, organism-based. In short, it runs like this:
as §1

Data set [8] deals with HFF. The data set is described as follows: Cytotoxicity against human HFF cells at 500 ppm by Ex-Bes assay. The class given is cell-based.
Data set [9] relates to Eimeria praecox. The data set is described as follows: Anticococcidal activity against Eimeria praecox infected chick assessed as reduction of oocyst at 75 ppm after 48 hrs relative to control. The class given is functional. The method, boiled down: as §1
In data set [10] the test system is Eimeria maxima. The data set is described as follows: Anticococcidal activity against Eimeria maxima infected chick at 75 to 150 ppm. The class given is functional, organism-based. The method, boiled down:
as §1

The subject of data set [11] is Eimeria maxima. The data set can be described thus: Anticococcidal activity against Eimeria maxima infected chick assessed as reduction of oocyst at 150 ppm after 48 hrs relative to control. The class given is functional, organism-based. In short, it runs like this:
as §1

Data set [12] concerns Eimeria mitis. The data set can be described thus: Anticococcidal activity against Eimeria mitis infected chick assessed as reduction of oocyst at 150 ppm after 48 hrs relative to control. The class given is functional. Also on record: scale not given: the % may be the effect or the level left. The method, boiled down: as §1
Data set [13] has as its system Eimeria acervulina. The data set is described as follows: Anticococcidal activity against Eimeria acervulina infected chick assessed as reduction of oocyst at 75 ppm after 48 hrs relative to control. The class given is functional. Details: scale not given: the % may be the effect or the level left. In short, it runs like this:
as §1

In data set [14] the test system is Eimeria mitis. The data set is described as follows: Anticococcidal activity against Eimeria mitis infected chick at 75 to 150 ppm. The class given is functional, organism-based. In short, it runs like this:
as §1

Data set [15] concerns Eimeria tenella. The data set is described as follows: Anticococcidal activity against Eimeria tenella infected chick at 28 mg/kg, ip. The class given is functional, organism-based. Also on record: dose 28 mg/kg. The method, boiled down:
as §1

The subject of data set [16] is Eimeria acervulina. The data set is described as follows: Anticococcidal activity against Eimeria acervulina infected chick at 28 mg/kg, ip. The class given is functional, organism-based. Details: dose 28 mg/kg. In short, it runs like this: as §1
The test system of data set [17] is Eimeria praecox. The data set can be described thus: Anticococcidal activity against Eimeria praecox infected chick at 28 mg/kg, ip. The class given is functional, organism-based. Also on record: dose 28 mg/kg. In short, it runs like this: as §1
The subject of another data set is Besnoitia jellisoni. The data set can be described thus: Antiprotozoal activity against Besnoitia jellisoni trophozoites in HFF cells assessed as intactness of cell monolayer after 4 days by Ex-Bes assay. The class given is functional. The conditions noted are these: 96 h, read-out: ED50 (the source's name). In short, it runs like this: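 Whole-cell in vitro Ex-Bes (extended Besnoitia) assay: B. jellisoni trachyzoites treated with test compounds. ED50 is the concentration giving 50% reduction of trachyzoites relative to an untreated control, read visually. Value is the average of two experiments run in duplicate.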

Data set [18] concerns Eimeria acervulina. The data set can be described thus: Anticococcidal activity against Eimeria acervulina infected chick at 416 ppm, po. The class given is functional, organism-based. In short, it runs like this:
as §1

Data set [19] relates to Eimeria tenella. The data set can be described thus: Anticococcidal activity against Eimeria tenella infected chick at 416 ppm, po. The class given is functional, organism-based. In short, it runs like this: as §1
In data set [20] the test system is Eimeria mitis. The data set can be described thus: Anticococcidal activity against Eimeria mitis infected chick at 416 ppm, po. The class given is functional, organism-based. In short, it runs like this: as §1
For data set [21], the system named is Eimeria praecox. The data set can be described thus: Anticococcidal activity against Eimeria praecox infected chick at 416 ppm, po. The class given is functional. The method, boiled down:
as §1

In data set [22] the test system is Eimeria mitis. The data set can be described thus: Anticococcidal activity against Eimeria mitis infected chick at 28 mg/kg, ip. The class given is functional, organism-based. Details: dose 28 mg/kg. The method, boiled down: as §1
For data set [23], the system named is Eimeria maxima. The data set can be described thus: Anticococcidal activity against Eimeria maxima infected chick at 28 mg/kg, ip. The class given is functional, organism-based. Also on record: dose 28 mg/kg. In short, it runs like this: as §1
Data set [24] concerns Eimeria maxima. The data set is described as follows: Anticococcidal activity against Eimeria maxima infected chick at 416 ppm, po. The class given is functional, organism-based. The method, boiled down: as §1
Data set [25] relates to HFF. The data set can be described thus: Cytotoxicity against human HFF cells at 1 ug/ml by Ex-Bes assay. The class given is cell-based.
Data set [26] has as its system HFF. The data set is described as follows: Cytotoxicity against human HFF cells at =< 0.125 ug/ml by Ex-Bes assay. The class given is cell-based.

In the case of `CC1=C[C@@]2(C)O[C@@H](C)[C@@](C)(O)[C@H]2[C@@H]1/C=C/C=C/C=C/C=C/C1(C)C2OC(=O)C1(C)C(=O)C2C` (stereo partly drawn) [COCCIDIOSTATIN A], the outcome in the data set on Eimeria praecox [1], with Eimeria maxima [2], in the data set on Eimeria praecox [9] and in the data set with Eimeria maxima [11] was inactive. The outcome in the data set on Eimeria praecox [3], in the data set with Eimeria tenella [4], with Eimeria acervulina [7], with Eimeria maxima [10] and in the data set on Eimeria mitis [14] was Active. The Activity in the data set on Eimeria acervulina [5] was 74%; with Eimeria tenella [6] it was 59%; with HFF [8] it was “Non-toxic”; in the data set on Eimeria mitis [12], 44%; in the data set on Eimeria acervulina [13], 64%.
On to `CC(=C/C(C)=C\[C@]1(C)O[C@@H](C)[C@]2(C)O[C@@H]21)/C=C(C)\C=C(C)/C=C(\C)[C@@H]1OC(=O)C(C)(C)C(=O)[C@H]1C` [EMECORRGATIN A], for which the outcome with Eimeria tenella [15], in the data set on Eimeria acervulina [16], in the data set on Eimeria praecox [17], in the data set on Eimeria acervulina [18], with Eimeria tenella [19] and in the data set with Eimeria mitis [20] was inactive. Also, the result in the data set with Eimeria praecox [21], with Eimeria mitis [22], in the data set on Eimeria maxima [23] and with Eimeria maxima [24] was inactive. The EC50 in the data set on Besnoitia jellisoni worked out at 1390 nM.
Turning to `CCC(=O)CCCCC[C@@H]1NC(=O)[C@H]2CCCCN2C(=O)[C@H]([C@@H](C)CC)NC(=O)[C@H](Cc2cn(OC)c3ccccc23)NC1=O` [APICIDIN], the Activity result in the data set with HFF [25] is given as “Toxic”; in the data set with HFF [26], “Non-toxic”. The EC50 in the data set with Besnoitia jellisoni was under 280 nM.
